The source of these data is ChEMBL document CHEMBL1909547, “Discovery of spiropiperidine-based potent and selective Orexin-2 receptor antagonists” (Bioorg Med Chem Lett, 2011).

Molecules are shown by their SMILES. Values after ≈ are worked out from the molar mass of the structure shown.

Data set [1] addresses T1, Orexin receptor type 2 (Homo sapiens, UniProt O43614).
T1 sequence (O43614 whole entry): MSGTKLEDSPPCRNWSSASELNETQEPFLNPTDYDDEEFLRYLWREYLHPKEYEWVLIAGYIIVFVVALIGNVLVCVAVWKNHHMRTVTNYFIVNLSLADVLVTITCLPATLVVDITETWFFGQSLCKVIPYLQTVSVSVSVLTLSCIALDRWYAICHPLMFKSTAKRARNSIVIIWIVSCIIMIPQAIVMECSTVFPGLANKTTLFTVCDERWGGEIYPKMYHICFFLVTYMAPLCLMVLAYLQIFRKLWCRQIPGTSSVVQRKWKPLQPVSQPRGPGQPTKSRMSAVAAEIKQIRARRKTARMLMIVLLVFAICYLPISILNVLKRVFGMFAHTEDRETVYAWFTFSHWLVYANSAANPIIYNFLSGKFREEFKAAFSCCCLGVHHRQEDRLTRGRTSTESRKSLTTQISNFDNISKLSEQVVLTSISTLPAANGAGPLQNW
Description: Antagonist activity at OX2R expressed in dihydrofolate reductase deficient CHO cells assessed as inhibition of orexin A-induced intracellular calcium mobilization by FLIPR assay. It is filed as functional, cell-based.

Data set [2] addresses T2, Orexin/Hypocretin receptor type 1 (Homo sapiens, UniProt O43613).
T2 sequence (O43613 whole entry): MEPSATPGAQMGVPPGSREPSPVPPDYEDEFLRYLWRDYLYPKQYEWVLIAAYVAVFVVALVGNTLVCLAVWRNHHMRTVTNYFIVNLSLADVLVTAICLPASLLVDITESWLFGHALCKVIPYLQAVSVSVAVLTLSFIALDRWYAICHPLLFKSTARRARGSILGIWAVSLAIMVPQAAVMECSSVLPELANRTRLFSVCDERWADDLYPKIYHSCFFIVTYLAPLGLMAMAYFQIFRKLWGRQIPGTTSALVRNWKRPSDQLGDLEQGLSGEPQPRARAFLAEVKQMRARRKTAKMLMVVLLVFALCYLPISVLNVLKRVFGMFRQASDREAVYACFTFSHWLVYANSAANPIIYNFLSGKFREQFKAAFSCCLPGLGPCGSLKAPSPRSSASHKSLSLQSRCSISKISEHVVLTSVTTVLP
Description: Antagonist activity at OX1R expressed in dihydrofolate reductase deficient CHO cells assessed as inhibition of orexin A-induced intracellular calcium mobilization by FLIPR assay. The data set is classed as functional, cell-based. (Calcium assays in cells follow changes in intracellular calcium, usually with a dye or a luminescent sensor.)

Data set [3] in a line: Selectivity ratio of IC50 for OX1R to IC50 for OX2R.
Data set [4] is described as follows: Solubility of the compound in stomach simulated fluid JP1. The data set is classed as physicochemical. Summed up: (§1)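 Solubility was measured in the Japanese Pharmacopoeia dissolution fluids. JP1 is the first fluid, an acidic stomach-simulating solution. JP2 is the second fluid, a buffer that mimics intestinal pH.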
Data set [5] in a line: Solubility of the compound in intestine simulated fluid JP2. It is filed as physicochemical. Summed up:
as §1

The nature of data set [6]: Lipophilicity, log D of the compound. The data set is classed as physicochemical. Particulars: octanol/water.

`O=S(=O)(c1ccccc1)N1CCOC12CCN(c1cnc3ccccc3n1)CC2`: the values for the IC50 in data set [1] and in data set [2] were 0.23 µM and 1.6 µM, respectively. The Ratio IC50 in data set [3] was 7.
Turning to `O=C(Nc1ccccc1)N1CCC2(CC1)OCCN2S(=O)(=O)c1ccccc1`, the IC50 (commonly the concentration needed to halve the response being measured) in data set [1] was 0.71 µM; in data set [2] it was 6.3 µM. Also, in data set [3], the Ratio IC50 is 8.9. The solubility (commonly how much of the substance goes into solution per volume) in data set [4] was less than 0.07 mg/mL; in data set [5], 1.7 mg/mL (≈ 4.23 mM). Besides, in data set [6], the logD (in general, lipophilicity at a set pH, counting ionised and neutral species) came out at 1.82.
For `COc1ccc(S(=O)(=O)N2CCOC23CCN(C(=O)Nc2ccccc2)CC3F)cc1OC` (stereo not given), the results for the IC50 in data set [1] and in data set [2] were 0.0033 µM and 1.5 µM, respectively. In addition, the Ratio IC50 in data set [3] was determined as 450. In addition, the values for the solubility in data set [4] and in data set [5] were 5.9 mg/mL (≈ 12.3 mM) and 4.5 mg/mL (≈ 9.38 mM), respectively. For the same compound, the logD in data set [6] is 1.35.
Regarding `O=C(Nc1ccccc1)N1CCC2(OCCN2S(=O)(=O)c2ccccc2)[C@H](F)C1` (mixture of isomers), the figures for the IC50 in data set [1] and in data set [2] were 0.17 µM and 0.28 µM, respectively. For the same compound, the Ratio IC50 in data set [3] came to 1.6. Moreover, the solubility in data set [4] is 45 mg/mL; in data set [5], 34 mg/mL. Besides, in data set [6], the log distribution coefficient (logD) is 2.04.
For the compound `O=C(Nc1ccccc1)N1CCC2(OCCN2S(=O)(=O)c2ccccc2)[C@@H](F)C1` (mixture of isomers), the IC50 in data set [1] amounted to 0.22 µM; in data set [2] it was 2.5 µM. Besides, the Ratio IC50 in data set [3] amounted to 11. Besides, the solubility in data set [4] was 8.5 mg/mL; in data set [5], 12 mg/mL. Further, the logD in data set [6] amounted to 1.5.
For `O=C(Nc1ccccc1)N1CCC2(OCCN2S(=O)(=O)c2ccccc2)C(F)(F)C1` (racemic), the results for the concentration for half-maximal inhibition (IC50) in data set [1] and in data set [2] were 1 µM and more than 10 µM, respectively. Further, in data set [3], the Ratio IC50 is more than 10. For the same compound, the solubility in data set [4] is 21 mg/mL (≈ 48 mM); in data set [5] it was 18 mg/mL (≈ 41.1 mM). In data set [6], this compound gave a log distribution coefficient (logD) of 1.93.
Consider `COc1cccc(S(=O)(=O)N2CCOC23CCN(C(=O)Nc2ccccc2)CC3F)c1` (racemic), for which the concentration for half-maximal inhibition (IC50) in data set [1] turned out to be 0.13 µM; in data set [2] it was 2.3 µM. In addition, in data set [3], the Ratio IC50 worked out at 18. Further, the solubility in data set [4] is 2.1 mg/mL (≈ 4.67 mM); in data set [5] it was 2.4 mg/mL (≈ 5.34 mM). The logD in data set [6] was 1.75.
Consider `COc1ccc(S(=O)(=O)N2CCOC23CCN(C(=O)Nc2ccccc2)CC3F)cc1` (racemic), for which the IC50 in data set [1] stood at 0.087 µM; in data set [2], 1.6 µM. Further, the Ratio IC50 in data set [3] came to 18. Besides, the solubility is 0.49 mg/mL (≈ 1.09 mM) in data set [4] and 0.58 mg/mL (≈ 1.29 mM) in data set [5]. The compound also showed a log distribution coefficient (logD) in data set [6] of 1.63.
